Data set [1] relates to Rattus norvegicus. Kind of data set: Per oral dose (0 mg/Kg) reducing rat corneal kindling 0.5 hr after administration. It counts as functional. The essentials: (§1)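 Sprague-Dawley rats (85–95 g initial) were kindled with 4 s, 8 mA corneal stimulations (butacaine anesthesia) to 10 consecutive stage 5 seizures. After a vehicle shock and a 2-day shock-free period, test drug was given ip or po and a single shock applied at time of peak effect. Seizures were scored on a modified Racine 0–5 scale. ED50 is the dose reducing severity by 50% (Litchfield–Wilcoxon).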

A short description of data set [2]: Antiepileptic activity in male CF1 mice 1 hr after oral administration measured in maximum electroshock seizure(MES) test at a dose of 50 mg/kg; activity value is 3/4. The class given is functional, Mus musculus.
Data set [3] can be described thus: Protective index was measured as TD50/MES ED50 in mice on ip administration. The class given is ADME, organism-based. The note with it: mouse, in vivo, read-out: PI. The essentials: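 Male CF1 mice (ca. 24–34 g), compound given ip as 0.5% methylcellulose suspension. MES ED50 = dose protecting 50% from tonic hind limb extension; TD50 = median neurotoxic dose by rotorod; both at time of peak effect, with confidence limits by Litchfield and Wilcoxon. PI = TD50/MES ED50.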

Data set [4] is described as follows: Protective index was measured as TD50/ED50. It counts as ADME. The note with it: read-out: PI.
The test system of data set [5] is Rattus norvegicus. Kind of data set: Dose reducing the seizure severity in rat cornea 0.5 hr after peroral administration. The class given is ADME, organism-based. The note with it: po. The essentials:
as §1

Data set [6] is described as follows: Antiepileptic activity in male CF1 mice 30 min after administration measured in maximum electroshock seizure(MES) test at a dose of 300 mg/kg (no. of animals treated /protected); activity value is 1/1. It counts as functional, Mus musculus.
Data set [7] in a line: Oral dose producing neurotoxic effects in 50% of rats. The class given is ADME, organism-based. The note with it: rat, in vivo. The essentials:
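Phase VI screen in male Sprague-Dawley rats dosed orally. MES protection and rotorod toxicity were scored as animals responding over animals tested at 0.25, 0.5, 1, 2 and 4 h.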

A short description of data set [8]: Antiepileptic activity in male CF1 mice 2 hr after oral administration measured in neurological toxicity (Tox) test at a dose of 50 mg/kg (no. of animals treated /protected); activity value is 0/4. The class given is functional, Mus musculus.
The subject of data set [9] is Rattus norvegicus. Briefly: Per oral dose (50 mg/Kg) reducing rat corneal kindling 0.5 hr after administration. It counts as functional. The essentials: as §1
Data set [10] can be described thus: Antiepileptic activity in male CF1 mice 30 min after administration measured in subcutaneous pentylenetetrazole (scMet) test at a dose of 100 mg/kg (no. of animals treated /protected); activity value is 0/1. The class given is functional, Mus musculus.
A short description of data set [11]: Dose at which anticonvulsant activity was observed in mice. It counts as functional, Mus musculus.
Data set [12] in a line: Protective index was measured as TD50/ED50 in rat on oral administration. The note with it: in vivo, read-out: PI. It counts as ADME, organism-based.
Data set [13] can be described thus: Antiepileptic activity in male CF1 mice 30 min after administration measured in subcutaneous pentylenetetrazole (scMet) test at a dose of 300 mg/kg (no. of animals treated /protected); activity value is 0/1. It counts as functional, Mus musculus.
The nature of data set [14]: Time of peak anticonvulsant effect in CF1 mice. The class given is functional, Mus musculus. The essentials:
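Male CF1 mice (ca. 24–34 g), compound in 0.5% methylcellulose suspension given ip or po; time (h) at which MES protection (against tonic hind limb extension) peaked was recorded and used for ED50 determination.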

Data set [15] in a line: Time of peak neurotoxic effect in CF1 mice. The note with it: mouse, in vivo. It counts as ADME. The essentials: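 Male CF1 mice (ca. 24–34 g), compound ip in 0.5% methylcellulose suspension; neurological deficit assessed by rotorod test, time (h) of peak neurotoxic effect recorded for TD50 determination.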
The nature of data set [16]: Antiepileptic activity in male CF1 mice 4 hr after administration measured in neurological toxicity (Tox) test at a dose of 300 mg/kg (no. of animals treated /protected); activity value is 0/2. It counts as functional, Mus musculus.
Data set [17] concerns Rattus norvegicus. Briefly: Average seizure score for the rat cornea 0.5 hr after peroral administration of 50 mg/kg of compound. The note with it: route oral. The class given is functional. The essentials:
as §1

The nature of data set [18]: Antiepileptic activity in male CF1 mice 4 hr after administration measured in maximum electroshock seizure(MES) test at a dose of 100 mg/kg (no. of animals treated /protected); activity value is 0/3. It counts as functional, Mus musculus.
Data set [19] concerns Rattus norvegicus. Kind of data set: Average seizure score for the rat cornea 0.5 hr after peroral administration of 75 mg/kg of compound. The class given is functional. The note with it: route oral. The essentials:
as §1

Data set [20] in a line: Dose showing neurotoxicity in 50% of the at the time of peak neurotoxic effect in CF1 MICE after ip administration. It counts as functional. The note with it: Mus musculus. The essentials: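 Phase II quantification in CF1 male mice (ca. 24–34 g), dosing ip or po in 0.5% methylcellulose suspension. ED50 is protection from tonic hind limb extension in MES. TD50 is rotorod neurotoxicity. Both were read at time of peak effect and derived by Litchfield–Wilcoxon with 95% confidence limits.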

Data set [21] deals with Rattus norvegicus. Kind of data set: Average seizure score for the rat cornea 0.5 hr after peroral administration of 0 mg/kg of compound. The note with it: route oral. The class given is functional. The essentials: as §1
A short description of data set [22]: Antiepileptic activity in male CF1 mice 4 hr after administration measured in subcutaneous pentylenetetrazole (scMet) test at a dose of 300 mg/kg (no. of animals treated /protected); activity value is 0/1. It counts as functional, Mus musculus.
The nature of data set [23]: Antiepileptic activity in male CF1 mice 4 hr after administration measured in maximum electroshock seizure(MES) test at a dose of 300 mg/kg. It counts as functional, Mus musculus.
A short description of data set [24]: Antiepileptic activity in male CF1 mice 2 hr after oral administration measured in neurological toxicity (Tox) test at a dose of 10 mg/kg (no. of animals treated /protected); activity value is 0/4. It counts as functional, Mus musculus.
Data set [25] is described as follows: Antiepileptic activity in male CF1 mice 0.25 hr after oral administration measured in neurological toxicity (Tox) test at a dose of 10 mg/kg (no. of animals treated /protected); activity value is 0/4. It counts as functional, Mus musculus.
Data set [26] is described as follows: Antiepileptic activity in male CF1 mice 2 hr after oral administration measured in maximum electroshock seizure(MES) test at a dose of 10 mg/kg (no. of animals treated /protected); activity value is 4/4. The class given is functional, Mus musculus.
The nature of data set [27]: Antiepileptic activity in male CF1 mice 1 hr after oral administration measured in maximum electroshock seizure(MES) test at a dose of 10 mg/kg; activity value is 4/4. It counts as functional, Mus musculus.
Data set [28] can be described thus: Antiepileptic activity in male CF1 mice 4 hr after oral administration measured in neurological toxicity (Tox) test at a dose of 10 mg/kg (no. of animals treated /protected); activity value is 0/4. The class given is functional, Mus musculus.
Data set [29] in a line: Antiepileptic activity in male CF1 mice 4 hr after administration measured in subcutaneous pentylenetetrazole (scMet) test at a dose of 100 mg/kg (no. of animals treated /protected); activity value is 0/1. The class given is functional, Mus musculus.
Data set [30] concerns Rattus norvegicus. Briefly: Per oral dose (20 mg/Kg) reducing rat corneal kindling 0.5 hr after administration. The class given is functional. The essentials: as §1
Data set [31] in a line: Antiepileptic activity in male CF1 mice 4 hr after administration measured in maximum electroshock seizure(MES) test at a dose of 300 mg/kg (no. of animals treated /protected); activity value is 1/1. It counts as functional, Mus musculus.
Data set [32] is described as follows: Antiepileptic activity in male CF1 mice 4 hr after administration measured in neurological toxicity (Tox) test at a dose of 100 mg/kg (no. of animals treated /protected); activity value is 0/4. The class given is functional, Mus musculus.

The structures appear in SMILES notation. Some results are limits rather than exact numbers.

Usually ED50 stands for the dose that gives a 50% effect, or the effect in half of the subjects. The TD50 is the dose at which the toxic effect under study appears in half of the subjects. Higher therefore signals harm only at a large dose.

`COC(=O)C1C(=O)C=C(NCc2ccccc2)CC1C` (stereo not drawn): the Reduction with Rattus norvegicus [1] stood at 0%; in the data set with Rattus norvegicus [9], 29%. Besides, the Activity in [2] was found to be 3; in data set [6], 1; in data set [8], 0; in [10], 0; in data set [13], 0; in data set [16] it was 0. Besides, the Activity in data set [18] amounted to 0; in data set [22] it was 0; in data set [23] it was 0.1. Further, the results for the selectivity ratio in data set [3], in data set [4] and in [12] were over 11.9, 7.7 and 18.7, respectively. Also, the ED50 in the data set on Rattus norvegicus [5] (Rattus norvegicus, Cornea) is 78.3 mg/kg; in data set [20], over 500 mg/kg. Also, the TD50 in [7] was over 500 mg/kg. Besides, the Dose result in data set [11] is recorded as “<=100 mg kg-1”. Further, the figures for the TPE in data set [14] and in data set [15] were 0.5 and 1, respectively. The Average seizure score in the data set with Rattus norvegicus [17] was 3.6; in the data set on Rattus norvegicus [19], 2.6; with Rattus norvegicus [21], 5.
`COC(=O)C1C(=O)C=C(Nc2ccc(Cl)cc2)CC1C` (stereo not drawn): the Activity in [24] was determined as 0; in [25], 0; in data set [26], 4; in data set [27], 4; in [28] it was 0; in data set [29] it was 0. Also, the Activity in [6] amounted to 1; in data set [10], 0; in [31] it was 1; in data set [13], 0; in data set [32] it was 0; in data set [16], 0. In addition, the Activity in [18] and in data set [22] was 0 throughout. For the same molecule, the figures for the Reduction with Rattus norvegicus [1], with Rattus norvegicus [30] and with Rattus norvegicus [9] were 0%, 40% and 67%, respectively. In [4], the selectivity ratio was found to be 9.7. In the data set with Rattus norvegicus [5] (rat, in vivo), this molecule registered an ED50 of 34.2 mg/kg. The molecule further gave a TD50 in data set [7] of over 380 mg/kg. For the same molecule, in data set [11], the Dose entry is “<=100 mg kg-1”. In addition, the values for the TPE in [14] and in data set [15] were 0.5 and 2, respectively. Besides, the Average seizure score in the data set with Rattus norvegicus [17] stood at 1.7; with Rattus norvegicus [21] it was 4.9.

The values are drawn from ChEMBL document CHEMBL1125497, “Synthesis and anticonvulsant activity of enaminones” (J Med Chem, 1992).
